Experimental findings from ChEMBL document CHEMBL1131139, “Synthesis and antibacterial activity of ketolides (6-O-methyl-3-oxoerythromycin derivatives): a new class of antibacterials highly potent against macrolide-resistant and -susceptible respiratory pathogens” (1998) are described below.

What all share (format): functional
One experiment relates to Escherichia coli. The experiment is described as follows: In vitro inhibitory activity against Escherichia coli (250 UC5). The essentials: (§1)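 Two-fold agar dilution on Mueller-Hinton agar (pH 7.4). Inoculum from overnight plate cultures suspended in Mueller-Hinton broth, adjusted to 10^9 CFU/mL, diluted 1:200 and spotted by multipoint inoculator at about 10^4 CFU/spot. Plates incubated 37 °C for 20 h. MIC taken as lowest concentration with no visible growth.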

Experiment [1] deals with Haemophilus influenzae. The experiment is described as follows: In vitro inhibitory activity against Haemophilus influenzae (351CB12). The essentials:
as §1

Experiment [2] concerns Haemophilus influenzae. The experiment is described as follows: In vitro inhibitory activity against Haemophilus influenzae (351HT3). The essentials: as §1
For experiment [3], the system named is Staphylococcus epidermidis. The experiment is described as follows: In vitro inhibitory activity against Staphylococcus epidermidis (EryRi 012GO11i). The essentials: as §1
The subject of experiment [4] is Staphylococcus aureus. The experiment is described as follows: In vitro inhibitory activity against Staphylococcus aureus (011UC4). The essentials: as §1
Experiment [5] concerns Staphylococcus aureus. The experiment is described as follows: In vitro inhibitory activity against Staphylococcus aureus (EryRi 011GO25i). The essentials: as §1
Experiment [6] deals with Streptococcus pneumoniae. The experiment is described as follows: In vitro inhibitory activity against Streptococcus pneumoniae (032UC1). The essentials: as §1
The test system of experiment [7] is Streptococcus pneumoniae. The experiment is described as follows: In vitro inhibitory activity against Streptococcus pneumoniae (EryRc 030SJ1). In outline:
as §1

For experiment [8], the system named is Streptococcus pneumoniae. The experiment is described as follows: In vitro inhibitory activity against Streptococcus pneumoniae (EryRi 030SJ5i). The essentials:
as §1

Another experiment deals with Streptococcus pyogenes. The experiment is described as follows: In vitro inhibitory activity against Streptococcus pyogenes (02A1UC1). In outline:
as §1

Experiment [9] relates to Staphylococcus aureus. The experiment is described as follows: In vitro inhibitory activity against Staphylococcus aureus (EryRc 011CB20). The essentials: as §1

≈ marks a conversion by molar mass, not a printed value.

In the case of `CC[C@H]1OC(=O)[C@H](C)C(=O)[C@H](C)[C@@H](O[C@@H]2O[C@H](C)C[C@H](N(C)C)[C@H]2O)[C@](C)(OC)C[C@@H](C)/C(=N\OCc2c(C)cc(C)cc2C)[C@H](C)[C@@H](O)[C@]1(C)O`, the MIC in the experiment with Escherichia coli came out at 40 µg/mL (≈ 54.4 µM); in the experiment on Haemophilus influenzae [1], 40 µg/mL (≈ 54.4 µM); with Haemophilus influenzae [2], 40 µg/mL (≈ 54.4 µM); in [3] it was 0.6 µg/mL (≈ 0.816 µM); in the experiment with Staphylococcus aureus [4], 0.3 µg/mL (≈ 0.408 µM); against Staphylococcus aureus [5], 0.6 µg/mL (≈ 0.816 µM). Also, the MIC with Streptococcus pneumoniae [6] was 0.04 µg/mL (≈ 0.0544 µM); against Streptococcus pneumoniae [7], 5 µg/mL (≈ 6.8 µM); with Streptococcus pneumoniae [8], 5 µg/mL (≈ 6.8 µM); against Streptococcus pyogenes it was 0.3 µg/mL (≈ 0.408 µM); in the experiment with Staphylococcus aureus [9], 10 µg/mL (≈ 13.6 µM).
On to `CC[C@H]1OC(=O)[C@H](C)C(=O)[C@H](C)[C@@H](O[C@@H]2O[C@H](C)C[C@H](N(C)C)[C@H]2O)[C@](C)(OC)C[C@@H](C)C2=NCCN3C(=O)O[C@@]1(C)[C@H]3[C@H]2C`, for which the MIC with Escherichia coli came out at 40 µg/mL (≈ 62.7 µM); against Haemophilus influenzae [1] it was 5 µg/mL (≈ 7.84 µM); with Haemophilus influenzae [2], 5 µg/mL (≈ 7.84 µM); in experiment [3], 0.3 µg/mL (≈ 0.47 µM); in the experiment with Staphylococcus aureus [4], 0.3 µg/mL (≈ 0.47 µM); with Staphylococcus aureus [5], 0.6 µg/mL (≈ 0.941 µM). Moreover, the MIC worked out at 0.02 µg/mL (≈ 0.0314 µM) with Streptococcus pneumoniae [6]; 40 µg/mL (≈ 62.7 µM) in the experiment on Streptococcus pneumoniae [7]; 40 µg/mL (≈ 62.7 µM) in the experiment with Streptococcus pneumoniae [8]; 0.08 µg/mL (≈ 0.125 µM) against Streptococcus pyogenes; 40 µg/mL (≈ 62.7 µM) with Staphylococcus aureus [9].
On to `CC[C@H]1OC(=O)[C@H](C)C(=O)[C@H](C)[C@@H](O[C@@H]2O[C@H](C)C[C@H](N(C)C)[C@H]2O)[C@](C)(OC)C[C@@H](C)/C(=N\OCCNCCN2CCCC2)[C@H](C)[C@@H](O)[C@]1(C)O`, for which the MIC in the experiment with Escherichia coli was 40 µg/mL (≈ 53.8 µM); in the experiment on Haemophilus influenzae [1], 10 µg/mL (≈ 13.5 µM); in the experiment on Haemophilus influenzae [2], 20 µg/mL (≈ 26.9 µM); in experiment [3] it was 0.6 µg/mL (≈ 0.808 µM); against Staphylococcus aureus [4], 0.3 µg/mL (≈ 0.404 µM); with Staphylococcus aureus [5] it was 1.2 µg/mL (≈ 1.62 µM). For the same compound, the MIC worked out at 10 µg/mL (≈ 13.5 µM) with Streptococcus pneumoniae [6]; 0.6 µg/mL (≈ 0.808 µM) in the experiment with Streptococcus pneumoniae [7]; 1.2 µg/mL (≈ 1.62 µM) in the experiment on Streptococcus pneumoniae [8]; 0.04 µg/mL (≈ 0.0538 µM) with Streptococcus pyogenes; 40 µg/mL (≈ 53.8 µM) with Staphylococcus aureus [9].
As to `CC[C@H]1OC(=O)[C@H](C)C(=O)[C@H](C)[C@@H](O[C@@H]2O[C@H](C)C[C@H](N(C)C)[C@H]2O)[C@](C)(OC)C[C@@H](C)/C(=N\O[C@@H]2CCCNC2)[C@H](C)[C@@H](O)[C@]1(C)O`, the MIC with Escherichia coli is 40 µg/mL (≈ 58.3 µM); against Haemophilus influenzae [1], 0.6 µg/mL (≈ 0.875 µM); with Haemophilus influenzae [2], 2.5 µg/mL (≈ 3.64 µM); in experiment [3] it was 0.6 µg/mL (≈ 0.875 µM); in the experiment on Staphylococcus aureus [4], 0.15 µg/mL (≈ 0.219 µM); in the experiment with Staphylococcus aureus [5] it was 2.5 µg/mL (≈ 3.64 µM). Also, the MIC stood at 0.08 µg/mL (≈ 0.117 µM) in the experiment on Streptococcus pneumoniae [6]; 0.3 µg/mL (≈ 0.437 µM) with Streptococcus pneumoniae [7]; 0.3 µg/mL (≈ 0.437 µM) with Streptococcus pneumoniae [8]; 0.04 µg/mL (≈ 0.0583 µM) against Streptococcus pyogenes; 40 µg/mL (≈ 58.3 µM) against Staphylococcus aureus [9].
As for `CC[C@H]1OC(=O)[C@H](C)C(=O)[C@H](C)[C@@H](O[C@@H]2O[C@H](C)C[C@H](N(C)C)[C@H]2O)[C@](C)(OC)C[C@@H](C)/C(=N\OCCNCCN(C)C)[C@H](C)[C@@H](O)[C@]1(C)O`, the MIC against Escherichia coli is 40 µg/mL (≈ 55.8 µM); with Haemophilus influenzae [1], 20 µg/mL (≈ 27.9 µM); in the experiment on Haemophilus influenzae [2], 40 µg/mL (≈ 55.8 µM); in [3], 1.2 µg/mL (≈ 1.67 µM); against Staphylococcus aureus [4] it was 0.6 µg/mL (≈ 0.837 µM); against Staphylococcus aureus [5], 5 µg/mL (≈ 6.97 µM). Moreover, the MIC in the experiment on Streptococcus pneumoniae [6] is 0.15 µg/mL (≈ 0.209 µM); against Streptococcus pneumoniae [7], 40 µg/mL (≈ 55.8 µM); in the experiment with Streptococcus pneumoniae [8], 10 µg/mL (≈ 13.9 µM); against Streptococcus pyogenes, 0.15 µg/mL (≈ 0.209 µM); in the experiment on Staphylococcus aureus [9], 40 µg/mL (≈ 55.8 µM).
For `CC[C@H]1OC(=O)[C@H](C)C(=O)[C@H](C)[C@@H](O[C@@H]2O[C@H](C)C[C@H](N(C)C)[C@H]2O)[C@](C)(OC)C[C@@H](C)/C(=N\OC2CCCN(CCCc3ccc(O)cc3)C2)[C@H](C)[C@@H](O)[C@]1(C)O` (some centres not stated), the MIC in the experiment with Escherichia coli is 40 µg/mL (≈ 48.8 µM); with Haemophilus influenzae [1], 1.2 µg/mL (≈ 1.46 µM); with Haemophilus influenzae [2], 5 µg/mL (≈ 6.1 µM); in experiment [3], 0.3 µg/mL (≈ 0.366 µM); with Staphylococcus aureus [4] it was 0.08 µg/mL (≈ 0.0976 µM); against Staphylococcus aureus [5], 0.6 µg/mL (≈ 0.732 µM). For the same compound, the MIC with Streptococcus pneumoniae [6] came to 0.02 µg/mL (≈ 0.0244 µM); in the experiment with Streptococcus pneumoniae [7], 0.6 µg/mL (≈ 0.732 µM); with Streptococcus pneumoniae [8] it was 0.15 µg/mL (≈ 0.183 µM); against Streptococcus pyogenes it was 0.04 µg/mL (≈ 0.0488 µM); with Staphylococcus aureus [9] it was 40 µg/mL (≈ 48.8 µM).
Turning to `CC[C@H]1OC(=O)[C@H](C)[C@@]2(O)O[C@@](C)(C[C@@H](C)/C(=N\O)[C@H](C)[C@@H](O)[C@]1(C)O)[C@H](O[C@@H]1O[C@H](C)C[C@H](N(C)C)[C@H]1O)[C@H]2C`, the MIC is 40 µg/mL (≈ 67.9 µM) in the experiment on Escherichia coli; 10 µg/mL (≈ 17 µM) in the experiment on Haemophilus influenzae [1]; 10 µg/mL (≈ 17 µM) in the experiment with Haemophilus influenzae [2]; 40 µg/mL (≈ 67.9 µM) in experiment [3]; 40 µg/mL (≈ 67.9 µM) with Staphylococcus aureus [4]; 40 µg/mL (≈ 67.9 µM) with Staphylococcus aureus [5]. Besides, the MIC in the experiment on Streptococcus pneumoniae [6], against Streptococcus pneumoniae [7], against Streptococcus pneumoniae [8], in the experiment with Streptococcus pyogenes and in the experiment with Staphylococcus aureus [9] was 40 µg/mL (≈ 67.9 µM) each time.
